Lipid droplet: inhibitors of hepatocyte lipid droplet formation, primary screen, imaging, high-throughput imaging, BODIPY stain. AML12 mouse hepatocytes, oleate lipid droplets. 0.4% of 240,000 active. inhibition, % at 6.5 µM;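 active means lipid droplet intensity inhibited by at least 50%, with more than 500 cells counted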
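Assay system: AML12 mouse liver cells | Compound: 6.5 µM single-point dosing | Schedule: Overnight exposure | Technique: Fluorescence imaging, 20x objective, two fields per well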
Arrestin-AP2 inh: inhibitors of beta-arrestin/AP2 binding, primary screen, biochemical, GPCR trafficking, flow cytometry | beta-arrestin 1 C-terminal peptide binding to AP2 beta2-adaptin appendage (human) | FITC-arrestin peptide / GST-AP2 beads; AP2 beta2 appendage carries R879A mutation | inhibition, % at 10 µM | 0.31% of 340,000 active | AID 504490, 2011;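 active means inhibition above a set limit, near 3 SD of compounds lacking own fluorescence, cut at about 54% in these data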;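 further: plate controls were DMSO wells for no effect and 5 µM unlabelled arrestin peptide for full effect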
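Measured by: flow cytometry, FL1 (488/535 nm); Material: AP2 appendage R879A on GSH beads; Evaluation: percent response; Timing: pre-incubation 12 min, peptide binding 1 h, room temperature; Also added: 50 nM FITC-arrestin peptide; Medium: PBS with 0.05% Tween 20 and 0.1% BSA.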
CTSL1 counter: Fasciola hepatica cathepsin L1 inhibitors, primary screen, counter-screen for PFM18AAP inhibitor project, biochemical, QFRET, fluorogenic peptide substrate; recombinant F. hepatica cathepsin L1, Z-Leu-Arg-MCA fluorescence; inhibition, % at 5.96 µM; AID 1906, 2009; 0.49% of 300,000 active;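 active means inhibition above the mean of all tested compounds plus 3 SD, set per screening campaign, cut at about 17% in these data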;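 further: 0% = plate median of test compound wells and 100% = 1 µM Z-Phe-Ala-diazomethylketone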
pCIP destab: p/CIP-EGFP fusion destabilizers, primary screen, fluorescence, F442A cells. Q05BA5. 16 h. decrease of EGFP signal, % at 10 µM. 0.01% of 290,000 active. AID 1984, 2009;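 active means EGFP signal decrease of at least 30% at 10 µM or well 3 SD below plate mean, unless failing retest; inactive means the rest, including hits failing retest or dose response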
Target sequence (Q05BA5 1-1403): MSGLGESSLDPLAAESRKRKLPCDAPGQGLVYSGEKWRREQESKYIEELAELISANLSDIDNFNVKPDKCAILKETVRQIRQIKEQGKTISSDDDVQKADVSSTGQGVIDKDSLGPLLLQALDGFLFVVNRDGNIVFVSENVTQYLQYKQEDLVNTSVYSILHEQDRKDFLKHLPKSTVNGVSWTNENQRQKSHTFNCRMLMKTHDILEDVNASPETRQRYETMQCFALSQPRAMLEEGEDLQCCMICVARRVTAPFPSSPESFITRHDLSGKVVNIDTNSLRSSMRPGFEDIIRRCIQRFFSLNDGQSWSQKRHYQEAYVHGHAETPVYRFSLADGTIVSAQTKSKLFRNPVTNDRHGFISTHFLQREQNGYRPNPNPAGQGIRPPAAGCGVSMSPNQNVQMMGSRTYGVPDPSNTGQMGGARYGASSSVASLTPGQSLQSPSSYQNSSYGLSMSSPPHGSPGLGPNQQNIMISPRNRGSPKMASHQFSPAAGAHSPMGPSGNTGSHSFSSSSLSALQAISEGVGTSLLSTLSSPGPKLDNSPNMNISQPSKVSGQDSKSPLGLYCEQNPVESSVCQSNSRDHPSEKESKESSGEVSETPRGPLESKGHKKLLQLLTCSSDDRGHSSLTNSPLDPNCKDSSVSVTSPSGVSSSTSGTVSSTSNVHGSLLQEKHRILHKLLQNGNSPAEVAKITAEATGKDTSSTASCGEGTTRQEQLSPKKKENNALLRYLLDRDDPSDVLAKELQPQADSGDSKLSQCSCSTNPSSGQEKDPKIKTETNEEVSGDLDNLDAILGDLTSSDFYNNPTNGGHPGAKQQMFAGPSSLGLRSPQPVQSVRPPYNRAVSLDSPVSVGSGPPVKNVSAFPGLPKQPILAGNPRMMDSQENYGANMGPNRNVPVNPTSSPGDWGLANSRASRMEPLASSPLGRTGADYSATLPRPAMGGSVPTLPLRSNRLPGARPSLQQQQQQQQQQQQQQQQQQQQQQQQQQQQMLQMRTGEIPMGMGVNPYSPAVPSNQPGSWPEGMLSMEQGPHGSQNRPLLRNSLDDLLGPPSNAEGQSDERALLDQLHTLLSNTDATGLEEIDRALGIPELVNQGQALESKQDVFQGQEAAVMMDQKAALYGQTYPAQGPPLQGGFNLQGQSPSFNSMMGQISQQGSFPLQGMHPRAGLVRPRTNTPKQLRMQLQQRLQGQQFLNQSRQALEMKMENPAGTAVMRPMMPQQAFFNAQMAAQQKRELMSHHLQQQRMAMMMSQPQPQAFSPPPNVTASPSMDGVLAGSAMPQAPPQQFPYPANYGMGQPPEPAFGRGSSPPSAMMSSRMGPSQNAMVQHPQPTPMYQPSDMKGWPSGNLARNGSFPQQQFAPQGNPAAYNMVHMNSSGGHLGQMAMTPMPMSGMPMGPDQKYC
Hep lipid conf: hepatocyte lipid droplet accumulation inhibitors, confirmation, imaging, AML12 mouse hepatocytes, single concentration, high-content; shares compounds with Lipid droplet; BODIPY lipid droplet imaging; droplets induced with 100 µM oleic acid; inhibition, % at 5.2 µM; 65% of 870 active;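 active means inhibition of lipid droplet metric at least 50%, with more than 300 cells in each of four replicates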;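 further: plate controls were DMSO with oleic acid for no effect and 5 µM Triacsin-C for full effect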
AML12 tox img: AML12 hepatocyte cytotoxicity, counter-screen for hepatic lipid droplet formation project, imaging, DAPI nuclear morphology imaging. shares compounds with Lipid droplet. AML12 mouse hepatocytes; stronger effect = higher value; cells fed 100 µM oleate overnight. z-score at 5 µM. 3% of 870 active; in the data active means z-score above about 6.3;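 further: compound exposure lasted overnight at 37 °C before fixation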
AML12 tox conf: AML12 hepatocyte cytotoxicity, confirmation, cytotoxicity control for hepatic lipid droplet formation project, cell-based, single concentration | 530 tested, under 10 active | cytotoxicity, % at 50 µM | AML12 mouse hepatocyte viability, ATP luminescence; cells loaded with 100 µM oleic acid | shares compounds with Lipid droplet;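 active means cytotoxicity above 50% in each of four replicates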;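 further: compound exposure lasted overnight at 37 °C before the ATP read; 0% = DMSO-treated cells and 100% = wells with no cells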
The depositor's hits bear a star; . = no result shown. Shown are actives, neighbours in structure and some others; about 1% of the full set was active somewhere.

SMILES	Lipid droplet	Arrestin-AP2 inh	CTSL1 counter	pCIP destab	Hep lipid conf	AML12 tox img	AML12 tox conf
CCCCn1c(N)c(-c2nc3ccccc3s2)c2c([N+](=O)[O-])nn(CC)c(=O)c21	69*	8	2	1	78*	-0.55	-5
CCCCc1nc2sc3c(c2c(=O)[nH]1)CCC3	.	-2	-2	-7	.	.	.
CCOC(=O)c1cc2c(nc1NC(=S)Nc1ccccc1)CC(C)(C)OC2	1	-4	2	3	.	.	.
Oc1oc(-c2ccccc2)nc1C=Nc1cccc2ccccc12	-4	2	0	-8	.	.	.
COc1ccc2nc(C)cc(SCC(=O)N3CCCCC3)c2c1	0	-11	0	-4	.	.	.
CCOc1ccccc1NC(=O)C1CCN(C(=O)NCc2ccccc2)CC1	130*	29	0	8	110*	-0.4	6
CN(C)/C=N/n1cnc2ccccc2c1=O	61*	-5	-5	-8	-24	-0.36	.
O=C(CN1CCN(c2ccccc2)CC1)c1c[nH]c2ccccc12	6	6	1	-1	.	.	.
CCOC(=O)c1c(C)[nH]c(C)c1C(=O)COC(=O)c1cc(OC)cc(OC)c1	4	7	0	-8	.	.	.
Cc1ccccc1N1C(=O)C(Cl)=C(N2CCOCC2)C1=O	-6	-4	2	0	.	.	.
O=C(O)CCCC(=O)Nc1ccc(Br)cc1C(=O)O	52*	2	0	-7	7	0.074	.
CCOc1ccc2nc(-c3ccccc3)nc(SCC(=O)Nc3ncc(C)s3)c2c1	101*	0	-1	7	107*	0.12	7
Cc1cccc(N(Cc2cc(=O)[nH]c3ccccc23)C(=O)CCl)c1	55*	10	6	5	80*	0.32	.
O=C(COC(=O)c1cccnc1Nc1ccccc1F)NCCN1C(=O)CSC1=O	0	6	0	-6	.	.	.
O=C(CNC(=O)c1ccco1)OCC(=O)c1ccccc1Cl	0	9	-2	4	.	.	.
N#CC(C#N)=c1ccc2c(c1)N1C(c3ccccc3)=CC(c3ccccc3)C3CCCCC31N=2 (stereo not drawn)	65*	10	-6	-14	50	-1.1	.
CCCC(=O)Nc1c2c(nc3ccccc13)N(c1ccccc1)CC2	52*	1	-1	-8	44	0.44	.
CCC(C)(C)NC(=O)C(c1ccc(OC)cc1)N(Cc1ccccc1)C(=O)CCC(=O)Nc1cc(C)on1 (stereo not drawn)	54*	19	-3	-5	92*	-0.42	9
COc1ccc(N2C(=O)CC(c3ccccc3)C2=O)cc1 (stereo not drawn)	.	29	1	-7	.	.	.
CCOC(=O)N1CCC(Nc2c(Nc3cccc(CC)c3)c(=O)c2=O)CC1	.	8	-2	-1	.	.	.
CC(C)(C)C(=O)Cn1c(=O)n(CC2CCCO2)c(=O)c2ccccc21 (stereo not drawn)	55*	-4	-4	-1	9	-0.42	.
O=C(CSc1ncnc2c1cnn2Cc1ccccc1)Nc1ccc2c(c1)OCCO2	10	1	1	-14	.	.	.
O=[N+]([O-])c1sccc1CS(=O)(=O)c1ccccc1	71*	36	-3	0	29	-0.14	.
COc1cc2cc(Oc3ccc4ccc(=O)oc4c3)c(=O)oc2cc1OC(=O)C=C(C)C	12	.	-2	5	.	.	.
Cc1ccc2oc(=O)c3cc(C(=O)NCCCN4CC(C)CC(C)C4)sc3c2c1 (stereo not drawn)	-43	42	1	-10	.	.	.
SMILES	Lipid droplet	Arrestin-AP2 inh	CTSL1 counter	pCIP destab	Hep lipid conf	AML12 tox img	AML12 tox conf
COc1ccc(C(C(=O)NC(C)(C)C)N(CCC(C)C)C(=O)CCC(=O)Nc2cc(C)on2)cc1 (stereo not drawn)	114*	6	0	2	108*	-0.014	10
CCCCN(CCCNC(=O)Cn1nc(CC)n2c(cc3sc(C)cc32)c1=O)Cc1ccccc1	69*	16	-2	-7	89*	-0.5	15
CCOC(=O)CSc1c(-c2cccs2)[nH]c2ccccc12	83*	-11	0	12	95*	-0.71	4
CCOc1ccc(CN(C)C(=O)CNC(=O)c2ccc(Br)o2)cc1OC	80*	27	2	1	85*	0.71	13
Cc1cc(C)c(S(=O)(=O)N2CCOC2CNC(=O)C(=O)NCCc2c[nH]c3ccccc23)c(C)c1 (stereo not drawn)	76*	3	-4	6	77*	-1	10
c1ccc(Oc2cccc(CN3CCCCC3)c2)cc1	56*	0	1	-2	-4	0.1	.
CC(=O)NC(CC(=O)N1CCCC1)c1ccccc1 (stereo not drawn)	8	2	-1	-8	.	.	.
Cc1ccc(S(=O)(=O)/N=C2\C(=O)c3ccccc3C([O-])=C2n2cc[n+](CCC(C)C)c2)cc1	.	-4	7	-11	.	.	.
Cc1cccn2c(=O)c3cc(C(=O)NCCN4CCOCC4)c(=N)n(CCN4CCOCC4)c3nc12	0	18	2	4	.	.	.
CCOC(=O)C1=C(COC(=O)c2c(OC)cccc2OC)NC(=O)NC1C (stereo not drawn)	.	-2	5	.	.	.	.
O=S(=O)(Nc1ccc2c(c1)OCCO2)c1cccc(F)c1	-5	-6	.	-11	.	.	.
Cc1cc(C(=O)NC2CCCc3c2cnn3-c2cccc(C)c2C)no1 (stereo not drawn)	-2	26	-2	-3	.	.	.
CCN(CCO)c1ncnc2c1sc1nc(C(C)C)c3c(c12)CC(C)(C)OC3	.	2	2	-31	.	.	.
COc1ccc(-c2cc(C(F)(F)F)nc(SCCC(=O)NCc3ccccc3)n2)cc1	62*	-40	5	-17	-6	0.13	.
Cc1cccc(N(C(=O)c2snc(C(N)=O)c2N)C(C(=O)NC2CCCC2)c2ccc(C)o2)c1 (stereo not drawn)	28	-5	4	-9	.	.	.
COc1ccc(CCN2C(=O)CC(N3CCOCC3)C2=O)cc1OC (stereo not drawn)	51*	-7	2	-11	25	-0.31	.
Cc1ccccc1Cn1nc(C)c(NC(=O)C2c3ccccc3Oc3ccccc32)c1C	81*	7	2	6	100*	-0.32	-4
CCOc1ccc(CCNC(=O)CN2CCN(Cc3ccccc3C)C2=O)cc1OCC	83*	0	-1	0	107*	-0.059	12
